High-throughput results (PubChem BioAssay)
Only some compounds are listed: those with a hit (about 9.6% of all), similar ones and a draw of the others.
TNAP act hiacc: TNAP (human) activation, high acceptor; P05186; 200,000 tested, under 10 active; purified TNAP, CDP-star luminescence, 1 M DEA, 30 min; active compounds read high; 0 = EDTA background, 1 = DMSO-only activity; activation factor at 20 µM;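 active = activation factor at least 2 at 20 µM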
Target sequence (P05186 whole entry, looked up): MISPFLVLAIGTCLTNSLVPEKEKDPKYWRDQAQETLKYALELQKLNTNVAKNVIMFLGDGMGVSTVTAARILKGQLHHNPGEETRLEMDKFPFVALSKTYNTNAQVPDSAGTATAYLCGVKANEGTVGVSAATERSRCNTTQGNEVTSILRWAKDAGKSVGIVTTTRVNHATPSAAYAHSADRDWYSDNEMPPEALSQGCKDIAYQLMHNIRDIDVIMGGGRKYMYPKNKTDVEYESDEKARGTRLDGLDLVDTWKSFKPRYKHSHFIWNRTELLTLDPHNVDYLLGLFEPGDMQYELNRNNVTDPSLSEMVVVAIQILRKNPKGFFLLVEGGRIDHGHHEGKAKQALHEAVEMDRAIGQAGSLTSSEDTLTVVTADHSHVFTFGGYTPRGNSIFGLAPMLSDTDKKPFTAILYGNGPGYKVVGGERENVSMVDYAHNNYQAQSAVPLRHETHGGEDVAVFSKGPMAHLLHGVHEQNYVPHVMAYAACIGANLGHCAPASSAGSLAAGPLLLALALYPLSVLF
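Dosing: 20 µM single point. System: human TNAP. Amount: TNAP 1/800 final. Incubation: 30 min, room temperature. Read-out: TNAP activation factor scaled between EDTA and DMSO control wells. Signal: luminescence from CDP-star hydrolysis. Medium: 1 M DEA, pH 9.8, Mg2+, Zn2+. Control set: EDTA negative control, DMSO positive control.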
TNAP inh noacc: inhibitors of human TNAP without phosphate acceptor | AID 1012 | inhibition, % at 20 µM | purified TNAP, CDP-star luminescence, 30 min | 200,000 tested, 0.26% active | P05186;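 active = tissue-nonspecific alkaline phosphatase inhibition above about 50% at 20 µM in the single-dose screen, limit read from the data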;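 note: 0% = DMSO negative control and 100% = EDTA positive control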
HCT116 PTEN-null: suppresses growth of cells with PTEN deletion; viability, % at 10 µM; HCT116 PTEN-null viability, CellTiter-Glo, 60 h; active compounds read low; 140,000 tested, 1.2% active;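 active = viability at or below a set limit, 4 SD under the median of all tested compounds, cut at about 3.7% in these data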;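 note: PTEN knockout HCT116 line with beta catenin targeted HCT116 as companion control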
TNAP inh hi DEA: inhibitors of human TNAP at high phosphate acceptor concentration; P05186; purified TNAP, CDP-star luminescence, 1 M DEA; inhibition, % at 20 µM; 200,000 tested, 0.03% active; AID 1135;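 active = over 50% inhibition of tissue-nonspecific alkaline phosphatase at 20 µM in the single-dose screen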;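 note: plate controls were DMSO wells for no effect and EDTA-quenched wells as full inhibition for full effect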
bCat KO growth: beta-catenin-lacking colon tumor cell growth suppression | HCT116 beta-catenin knockout viability, CellTiter-Glo, 60 h; active compounds read low | viability, % at 10 µM | 140,000 tested, 1.5% active | AID 818;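 active = viability at or under a set limit, the compound median less 4 SD, cut at about 6% in these data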;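 note: 0% = Hyamine 1622 control at 20 µM and 100% = untreated cell control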
L major viab: reduces viability of Leishmania major promastigotes; inhibition, % at 10 µM; 200,000 tested, 9% active; resazurin fluorescence viability; AID 1063; in the data active = inhibition above about 50%;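 note: promastigotes grown with compound for 44 hours at 28 °C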
* marks the source's active call; other numbers are inactive results; x = no result shown.

SMILES | TNAP act hiacc | TNAP inh noacc | HCT116 PTEN-null | TNAP inh hi DEA | bCat KO growth | L major viab
CC(=O)Nc1ccc(OS(=O)(=O)c2ccc(C(C)(C)C)cc2)cc1 | 1.1 | -1 | x | -7 | x | 5
O=C(CSc1n[nH]c(=O)[nH]c1=O)N/N=C/c1ccccc1O | 1 | -120 | 105 | 2 | 98 | 100*
CCn1cc(CN2CCCC(C(=O)c3ccc(-c4ccccc4)cc3)C2)cn1 (stereo not given) | 1.1 | 3 | x | -7 | x | 86*
O=C(NC1CCCCC1)N(Cc1cc2cc3c(cc2[nH]c1=O)OCCO3)C1CCCCC1 | 0.9 | -2 | 77 | 13 | 74 | 69*
Cc1ccc(CSCC(=O)NCc2ccco2)cc1 | 1 | -9 | x | -2 | x | -5
Oc1ccc(CNc2ccc(F)cc2)c2cccnc12 | 1.1 | -12 | 10 | -6 | 12 | -3
CCOc1ccc(OCC(=O)c2c(O)c3ccccc3oc2=O)cc1 | 1 | -7 | 98 | -2 | 90 | -8
CCOC(=O)c1sc2nc(CSc3ccccc3)nc(N3CCCN(C)CC3)c2c1C | 1 | -6 | x | -1 | x | 100*
Cc1ccc2nc(N/C(N)=N/S(=O)(=O)c3ccc([N+](=O)[O-])cc3)nc(C)c2c1 | 1 | 5 | 67 | -1 | 62 | 99*
CN(Cc1ccccc1)C(=O)c1cccc(NC(=O)c2ccco2)c1 | 1 | -8 | 88 | -1 | 84 | 100*
O=C(C1=C[C@H](c2ccc3c(c2)OCO3)C[C@H](OCc2ccc(CO)cc2)O1)N1CCCCCCC1 | 1.1 | -8 | x | -6 | x | 61*
COc1ccc(S(=O)(=O)Nc2ccc(F)c(F)c2)cc1Cl | 1.1 | -6 | 72 | -6 | 72 | 6
CCOC(=O)CSC1=NN2CCS(=O)(=O)N=C2S1 | 1.1 | 0 | x | -9 | x | -11
COc1ccc(CC2(CO)CCN(Cc3ccc(NC(C)=O)cc3)CC2)cc1 | 1 | -1 | x | -2 | x | 14
CC1(C)Cc2ccccc2C(NN=C2CCCC2)=N1 | 1 | -5 | x | -3 | x | -2
O=S(=O)(NC1CCCCC1Sc1ncccn1)c1ccc(Cl)cc1 (stereo not given) | 1 | -25 | 99 | -2 | 96 | 38
Cn1nnnc1SCC(=O)N(C1CCCCC1)C1CCS(=O)(=O)C1 (stereo not given) | 1 | -7 | x | -2 | x | -8
CN(C)c1nc(N)c2ncc(=S)[nH]c2n1 | 1 | -5 | x | -1 | x | -7
Cc1cccn2c(=O)c3cc(C(N)=S)c(=N)n(CCCN4CCOCC4)c3nc12 | 1 | 0 | x | 0 | x | 64*
CSc1ccccc1NC(=O)CN(C)Cc1cc(=O)n2ccsc2n1 | 1.1 | -11 | x | -6 | x | 1
CC(CCn1cccn1)NC(=O)CCc1nnc(C2CCCCC2)o1 (stereo not given) | 1.1 | -13 | x | -8 | x | -3
COc1cc(CNc2ccc(N3CCN(C(C)=O)CC3)cc2)ccc1OCc1ccc(F)cc1 | 1.1 | -8 | x | -10 | x | 6
CN(C)S(=O)(=O)c1ccc(C(=O)Nc2nnc(-c3cccs3)o2)cc1 | 1 | -16 | x | -1 | x | 53*
O=C(Nc1nc(-c2ccccn2)cs1)C1COc2ccccc2O1 (stereo not given) | 1 | -1 | 12 | -4 | 7 | 77*
CCN1CCN(c2ccc(NC(=O)c3ccccc3F)cc2Cl)CC1 | 1 | -10 | x | -1 | x | 75*
SMILES | TNAP act hiacc | TNAP inh noacc | HCT116 PTEN-null | TNAP inh hi DEA | bCat KO growth | L major viab
c1ccc(COc2ccc(OCCCn3cncn3)cc2)cc1 | 1 | -9 | 71 | -3 | 71 | -6
Oc1ccccc1C1Nc2cccc3cccc(c23)N1 | 0.9 | 0 | 102 | 8 | 88 | -6
CNC(=S)N/N=C(\C)c1ccc(N2CCOCC2)cc1 | 0.9 | 1 | 1.3* | 7 | 4.8* | 0
O/N=C/c1cc(Br)ccc1OCc1ccccc1F | x | x | x | x | x | 100*
Cc1ccc2[nH]c(=O)c(CN(Cc3ccccc3)Cc3nnnn3C3CCCC3)cc2c1 | 1 | -4 | 38 | -4 | 44 | 53*
Cc1c(-c2ccccc2)nc2ccccc2c1C(=O)Oc1ccc([N+](=O)[O-])cc1 | 1.1 | -11 | 56 | -5 | 53 | 50*
Nc1ccc2c(c1)C(=O)Cc1ccccc1S2 | 1.1 | -6 | 94 | -8 | 99 | 2
COc1ccccc1CCc1nnc(CCC(=O)NC(C)Cc2cccnc2)o1 (stereo not given) | 1 | -9 | x | -4 | x | 0
C/C(=N\NC(=S)Nc1cccc(C)c1)c1cc2ccccc2o1 | 1 | -69 | x | -2 | x | 90*
CC1CC(C)CN(CCCNC(=O)c2csc3c2CCCC3)C1 (stereo not given) | 1 | -5 | 66 | -3 | 72 | 93*
Cc1nn(C(C)C)c(C)c1CN1CCCC(C(=O)c2cccc(OC(C)C)c2)C1 (stereo not given) | 1 | -2 | x | -2 | x | 20
CC1(C)Cc2nc3nc(SCC(=O)Nc4ccccc4)nc(N)c3cc2CO1 | 1 | -11 | x | -1 | x | 16
Brc1cc2c(cc1Br)OCCOCCOCCOCCO2 | 1 | -19 | x | -4 | x | -7
CCOC(=O)N/N=C/c1cc(C)n(-c2cccc3ccccc23)c1C | 1 | -31 | 80 | -4 | 82 | 9
CCn1nc2cc(C(=O)NCC34CC5CC(CC(C5)C3)C4)ccc2c1OC | 1 | -8 | 87 | -4 | 84 | 51*
COC(=O)CN(c1nc(C)c(Br)c(OC)n1)S(=O)(=O)c1ccc(C)cc1 | 1 | -8 | 67 | -3 | 66 | 88*
Cc1ccc(S(=O)(=O)N2CCC(C(=O)NCCN3CCCCCC3)CC2)cc1 | 1 | -13 | 86 | -3 | 82 | 100*
Cn1c(NC(=O)Cc2cccc3ccccc23)cc(=O)n(C)c1=O | 1 | -2 | x | 2 | x | 0
CCCNc1nc(N2CCCC2)nc(N2CCCC2)n1 | 1 | -7 | x | -5 | x | 89*
O=C(NC1CCCC1)c1ccc(CSCc2ccccc2F)o1 | 1.1 | 0 | 102 | -5 | 88 | 89*
COc1ccc(-c2nncnn2)cc1 | 1 | -2 | 80 | 0 | 83 | 97*
COc1ccccc1OCC(=O)NC1CCCCCC1 | 1 | -10 | 100 | 0 | 95 | -3
C=CCn1c(O)c(N=NC(=S)Nc2ccccc2F)c2ccccc21 | 0.8 | 4 | x | 17 | x | 96*
N=c1n(CCN2CCCCC2)c2ccccc2n1CC(O)c1ccc(Cl)c(Cl)c1 (stereo not given) | 1.1 | -5 | 1.1* | -8 | 0.9* | 100*
Cc1nc(Sc2nnnn2C)c2c3c(sc2n1)CCC3 | 1.1 | -17 | 20 | -8 | 24 | 26
CCc1cc2c(C)cc(=O)oc2cc1OC(=O)C1CCCN1C(=O)OC(C)(C)C (stereo not given) | 1 | -9 | 89 | -2 | 94 | 89*
